ChEMBL document CHEMBL4130411, “Arylthiazole antibiotics targeting intracellular methicillin-resistant Staphylococcus aureus (MRSA) that interfere with bacterial cell wall synthesis” (Eur J Med Chem, 2017)
In brackets after ≈: the same amount, converted by molar mass. Activity calls are given as the source filed them. The rule behind the calls is not given here.

Key:
Staphylococcus aureus [1] = experiment: Bactericidal activity against vancomycin-resistant Staphylococcus aureus isolate 10 incubated for 20 hrs followed by replating on tryptic soy agar plates and further incubated for 18 hrs by broth microdilution assay; format: functional
Method in brief: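 From MIC wells without visible growth, an aliquot was spotted onto Tryptic soy agar and incubated at 37 °C for at least 18 h; MBC = lowest concentration inhibiting 99.9% of bacterial growth.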

Staphylococcus aureus [2] = experiment: Antibacterial activity against methicillin-resistant Staphylococcus aureus NRS123 (USA400) after 20 hrs by broth microdilution assay; format: functional
Staphylococcus aureus [3] = experiment: Bactericidal activity against methicillin-resistant Staphylococcus aureus NRS123 (USA400) incubated for 20 hrs followed by replating on tryptic soy agar plates and further incubated for 18 hrs by broth microdilution assay; format: functional
Staphylococcus aureus [4] = experiment: Antibacterial activity against vancomycin-resistant Staphylococcus aureus isolate 10 after 20 hrs by broth microdilution assay; format: functional; conditions: isolate 10, 20 h
Staphylococcus aureus [5] = experiment: Antibacterial activity against methicillin-resistant Staphylococcus aureus USA300 NRS384 after 20 hrs by broth microdilution assay; format: functional; conditions: USA300 NRS384, 20 h
Staphylococcus aureus [6] = experiment: Bactericidal activity against methicillin-resistant Staphylococcus aureus USA300 NRS384 incubated for 20 hrs followed by replating on tryptic soy agar plates and further incubated for 18 hrs by broth microdilution assay; format: functional
Staphylococcus aureus [7] = experiment: Antibacterial activity against Staphylococcus aureus RN4220 NRS107 after 20 hrs by broth microdilution assay; format: functional; conditions: RN4220 NRS107, 20 h
Staphylococcus aureus [8] = experiment: Bactericidal activity against vancomycin-resistant Staphylococcus aureus isolate 4 incubated for 20 hrs followed by replating on tryptic soy agar plates and further incubated for 18 hrs by broth microdilution assay; format: functional
Staphylococcus aureus [9] = experiment: Antibacterial activity against vancomycin-resistant Staphylococcus aureus isolate 4 after 20 hrs by broth microdilution assay; format: functional; conditions: isolate 4, 20 h
Staphylococcus aureus [10] = experiment: Bactericidal activity against Staphylococcus aureus RN4220 NRS107 incubated for 20 hrs followed by replating on tryptic soy agar plates and further incubated for 18 hrs by broth microdilution assay; format: functional
Staphylococcus aureus [11] = experiment: Bactericidal activity against methicillin-resistant Staphylococcus aureus USA100 NRS382 incubated for 20 hrs followed by replating on tryptic soy agar plates and further incubated for 18 hrs by broth microdilution assay; format: functional
Staphylococcus aureus [12] = experiment: Antibacterial activity against methicillin-resistant Staphylococcus aureus USA100 NRS382 after 20 hrs by broth microdilution assay; format: functional; conditions: USA100 NRS382, 20 h
Staphylococcus aureus [13] = experiment: Antibacterial activity against methicillin-resistant Staphylococcus aureus USA200 NRS383 after 20 hrs by broth microdilution assay; format: functional; conditions: USA200 NRS383, 20 h
Staphylococcus aureus [14] = experiment: Bactericidal activity against methicillin-resistant Staphylococcus aureus USA200 NRS383 incubated for 20 hrs followed by replating on tryptic soy agar plates and further incubated for 18 hrs by broth microdilution assay; format: functional
[15] = Half life in human liver microsomes in presence of NADPH by LC-MS/MS analysis; format: ADME, microsome; conditions: liver microsomes
Method in brief: (§1)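 Human liver microsomal protein was incubated in duplicate at 37 °C in 100 mM potassium phosphate, 2 mM NADPH, 3 mM MgCl2, pH 7.4. Samples were taken at 0, 10, 20, 40 and 60 min and stopped with ice-cold methanol containing an internal standard. Half-life was derived from depletion. CLint = ln(2)/(T1/2 × microsomal protein concentration).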

[16] = Half life in human liver microsomes in absence of NADPH by LC-MS/MS analysis; format: ADME, microsome
Method in brief: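 Human liver microsomes were incubated in duplicate at 37 °C in 100 mM potassium phosphate with 3 mM MgCl2, pH 7.4, without NADPH to detect NADPH-free degradation. Aliquots were taken at 0, 10, 20, 40 and 60 min and quenched in ice-cold methanol containing an internal standard, then held at least 10 min at -20 °C before water was added. Half-life was taken from compound depletion.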

[17] = Intrinsic clearance in human liver microsomes in presence of NADPH by LC-MS/MS analysis; format: ADME, microsome; conditions: read-out: CLH; method in brief: as §1
Staphylococcus aureus [18] = experiment: Bactericidal activity against methicillin-resistant Staphylococcus aureus NRS123 (USA400) assessed as time required for complete bacterial elimination after 24 hrs by time-kill assay; format: functional
Staphylococcus aureus [19] = experiment: Inhibition of cell wall synthesis in Staphylococcus aureus RN4220 NRS107 assessed as UDP-N-acetylmuramyl pentapeptide formation at 10 times MIC incubated for 30 mins by HPLC-MS analysis; format: functional, organism-based
Staphylococcus aureus [20] = experiment: Antibacterial activity against methicillin-resistant Staphylococcus aureus USA300 NRS384 infected in Caenorhabditis elegans AU37 assessed as reduction in bacterial burden at 20 ug/ml after 18 hrs by microscopic analysis; format: functional
Staphylococcus aureus [21] = experiment: Antibacterial activity against methicillin-resistant Staphylococcus aureus NRS123 (USA400) infected in mouse J774 cells assessed as reduction in bacterial colony forming units at 16 ug/ml after 24 hrs relative to control; format: functional
Method in brief: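 J774 macrophages in DMEM + 10% FBS, 37 °C, 5% CO2, infected with USA400 at MOI ~100:1; after 1 h, gentamicin (50 µg/mL) wash; agent at 16 µg/mL in triplicate; at time point, gentamicin wash, lysis in 0.1% Triton X-100, serial dilution, TSA plating 18-22 h at 37 °C; % CFU/mL reduction versus untreated; t-test.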

Bacillus subtilis [22] = experiment: Inhibition of cell wall biosynthesis in Bacillus subtilis assessed as induction of formation of misshapen cells at 1.875 ug/ml incubated for 2 hrs by FM-4-64 staining based assay; format: functional, organism-based
Method in brief: (§2)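 B. subtilis grown in LB at 37 °C to OD600 ~0.2, then treated with or without the osmotic stabiliser MSM for 2 h; stained with FM 4-64 (1 µg/mL, membranes), DAPI (1 µg/mL, DNA) and SYTOX Green (1 µg/mL, lysis); imaged by deconvolution fluorescence microscopy.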

Bacillus subtilis [23] = experiment: Inhibition of cell wall biosynthesis in Bacillus subtilis assessed as induction of large bulges formation at 1.875 ug/ml incubated for 2 hrs by FM-4-64 staining based assay; format: functional, organism-based; method in brief: as §2
Bacillus subtilis [24] = experiment: Inhibition of cell wall biosynthesis in Bacillus subtilis assessed as induction of large bulges formation at 37.5 ug/ml incubated for 2 hrs by FM-4-64 staining based assay; format: functional, organism-based
Method in brief: (§3)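 B. subtilis was grown in LB at 37 °C to OD600 ~0.2, then treated for 2 h with or without the osmotic stabiliser MSM. Cells were stained with FM 4-64 (1 µg/mL, membranes), DAPI (1 µg/mL, DNA) and SYTOX Green (1 µg/mL, lysis). Morphology was scored by deconvolution fluorescence microscopy against untreated cells.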

Bacillus subtilis [25] = experiment: Inhibition of cell wall biosynthesis in Bacillus subtilis assessed as induction of formation of misshapen cells at 37.5 ug/ml incubated for 2 hrs by FM-4-64 staining based assay; format: functional, organism-based; method in brief: as §3

Row | Structure (SMILES) | MBC (Staphylococcus aureus [1]) [µg/mL] | MIC (Staphylococcus aureus [2]) [µg/mL] | MBC (Staphylococcus aureus [3]) [µg/mL] | MIC (Staphylococcus aureus [4]) [µg/mL] | MIC (Staphylococcus aureus [5]) [µg/mL] | MBC (Staphylococcus aureus [6]) [µg/mL] | MBC (Staphylococcus aureus [10]) [µg/mL] | MBC (Staphylococcus aureus [11]) [µg/mL] | MBC (Staphylococcus aureus [14]) [µg/mL] | further results
1 | Cc1nc(-c2ccc(-c3ccccc3)cc2)sc1-c1cnc(N)s1 | > 64 | > 64 | > 64 | > 64 | > 64 | > 64 | – | – | – | –
2 | CCCCc1ccc(-c2nc(C)c(-c3cnc(N)s3)s2)cc1 | > 64 | > 64 | > 64 | > 64 | > 64 | > 64 | – | – | – | –
3 | CCCCc1ccc(-c2nc(C)c(-c3cnc(NC(=N)N)s3)s2)cc1 | 8 (≈ 21.5 µM) | 16 (≈ 43.1 µM) | 16 (≈ 43.1 µM) | 8 (≈ 21.5 µM) | 16 (≈ 43.1 µM) | 16 (≈ 43.1 µM) | 32 (≈ 86.1 µM) | – | – | MIC (Staphylococcus aureus [7]): 16 µg/mL (≈ 43.1 µM); MBC (Staphylococcus aureus [8]): 8 µg/mL (≈ 21.5 µM); MIC (Staphylococcus aureus [9]): 8 µg/mL (≈ 21.5 µM)
4 | Cc1nc(-c2ccc(-c3ccccc3)cc2)sc1-c1cnc(-c2cccnc2)s1 | 16 (≈ 38.9 µM) | 16 (≈ 38.9 µM) | > 64 | 16 (≈ 38.9 µM) | 16 (≈ 38.9 µM) | 64 (≈ 156 µM) | – | > 64 | > 64 | MIC (Staphylococcus aureus [12]): 8 µg/mL (≈ 19.4 µM); MIC (Staphylococcus aureus [13]): 8 µg/mL (≈ 19.4 µM)
5 | Cc1nc(-c2ccc3ccccc3c2)sc1-c1cnc(-c2cccnc2)s1 | 16 (≈ 41.5 µM) | 16 (≈ 41.5 µM) | > 64 | 16 (≈ 41.5 µM) | 16 (≈ 41.5 µM) | 64 (≈ 166 µM) | – | > 64 | > 64 | MIC (Staphylococcus aureus [12]): 8 µg/mL (≈ 20.8 µM); MIC (Staphylococcus aureus [13]): 8 µg/mL (≈ 20.8 µM)
6 | CCCCc1ccc(-c2nc(C)c(/C(C)=N/NC(=N)N)s2)cc1 | – | – | – | – | – | – | – | – | – | half-life [15]: 28.8 min; t1/2 [16]: > 240 min; microsomal CLint [17]: 80.3 µL/min/mg
7 | CN[C@H](CC(C)C)C(=O)N[C@H]1C(=O)N[C@@H](CC(N)=O)C(=O)N[C@H]2C(=O)N[C@H]3C(=O)N[C@H](C(=O)N[C@H](C(=O)O)c4cc(O)cc(O)c4-c4cc3ccc4O)[C@H](O)c3ccc(c(Cl)c3)Oc3cc2cc(c3O[C@@H]2O[C@H](CO)[C@@H](O)[C@H](O)[C@H]2O[C@H]2C[C@](C)(N)[C@H](O)[C@H](C)O2)Oc2ccc(cc2Cl)[C@H]1O [VANCOMYCIN] | > 512 | – | – | ≥ 512 | – | – | – | – | – | Time (Staphylococcus aureus [18]): 24 h; inhibition (Staphylococcus aureus [19]): Active; Activity (Staphylococcus aureus [20]): inactive; MIC (Staphylococcus aureus [9]): > 512 µg/mL; Activity (Staphylococcus aureus [21]): inactive
8 | Cc1onc(-c2ccccc2)c1C(=O)N[C@@H]1C(=O)N2[C@@H]1SC(C)(C)[C@@H]2C(=O)O | – | – | – | – | – | – | – | – | – | inhibition (Bacillus subtilis [22]): Active; inhibition (Bacillus subtilis [23]): Active
9 | CCCCc1ccc(-c2nc(C)c(-c3cnc(-c4cccnc4)s3)s2)cc1 | > 64 | 16 (≈ 40.9 µM) | 16 (≈ 40.9 µM) | > 64 | 16 (≈ 40.9 µM) | 16 (≈ 40.9 µM) | 32 (≈ 81.7 µM) | – | – | MIC (Staphylococcus aureus [7]): 16 µg/mL (≈ 40.9 µM); MBC (Staphylococcus aureus [8]): > 64 µg/mL; MIC (Staphylococcus aureus [9]): > 64 µg/mL
10 | Cc1nc(-c2ccc3ccccc3c2)sc1-c1cnc(NN)s1 | 16 (≈ 47.3 µM) | 16 (≈ 47.3 µM) | > 64 | 16 (≈ 47.3 µM) | 16 (≈ 47.3 µM) | 64 (≈ 189 µM) | – | > 64 | > 64 | MIC (Staphylococcus aureus [12]): 8 µg/mL (≈ 23.6 µM); MIC (Staphylococcus aureus [13]): 8 µg/mL (≈ 23.6 µM)
11 | Cc1nc(-c2ccc(-c3ccccc3)cc2)sc1-c1cnc(NN)s1 | 16 (≈ 43.9 µM) | 16 (≈ 43.9 µM) | > 64 | 16 (≈ 43.9 µM) | 16 (≈ 43.9 µM) | 64 (≈ 176 µM) | – | > 64 | > 64 | MIC (Staphylococcus aureus [12]): 8 µg/mL (≈ 21.9 µM); MIC (Staphylococcus aureus [13]): 8 µg/mL (≈ 21.9 µM)
12 | Cc1nc(-c2ccc3ccccc3c2)sc1-c1cnc(N)s1 | > 64 | > 64 | > 64 | > 64 | > 64 | > 64 | – | – | – | –
13 | CC(=O)NC[C@H]1CN(c2ccc(N3CCOCC3)c(F)c2)C(=O)O1 [LINEZOLID] | 16 (≈ 47.4 µM) | – | 32 (≈ 94.9 µM) | – | – | 16 (≈ 47.4 µM) | 32 (≈ 94.9 µM) | 16 (≈ 47.4 µM) | 32 (≈ 94.9 µM) | MBC (Staphylococcus aureus [8]): 8 µg/mL (≈ 23.7 µM)
14 | Cc1nc(-c2ccc(-c3ccccc3)cc2)sc1-c1cnc(NC(=N)N)s1 | 8 (≈ 20.4 µM) | 16 (≈ 40.9 µM) | 16 (≈ 40.9 µM) | 8 (≈ 20.4 µM) | 8 (≈ 20.4 µM) | 16 (≈ 40.9 µM) | 32 (≈ 81.7 µM) | – | – | MIC (Staphylococcus aureus [7]): 16 µg/mL (≈ 40.9 µM); MBC (Staphylococcus aureus [8]): 8 µg/mL (≈ 20.4 µM); MIC (Staphylococcus aureus [9]): 8 µg/mL (≈ 20.4 µM)
15 | N[C@@H]1CONC1=O | – | – | – | – | – | – | – | – | – | inhibition (Bacillus subtilis [24]): Active; inhibition (Bacillus subtilis [25]): Active
16 | CCCCc1ccc(-c2nc(C)c(-c3cnc(NN)s3)s2)cc1 | > 64 | 16 (≈ 46.4 µM) | 16 (≈ 46.4 µM) | > 64 | 16 (≈ 46.4 µM) | 16 (≈ 46.4 µM) | 32 (≈ 92.9 µM) | – | – | MIC (Staphylococcus aureus [7]): 16 µg/mL (≈ 46.4 µM)
